Experimental data as given in ChEMBL document CHEMBL1156706, “Structure-activity relationships of novel heteroaryl-acrylonitriles as cytotoxic and antibacterial agents” (Eur J Med Chem, 2008).
≈ marks a conversion by molar mass, not a printed value.

Assays:
RT-4 = experiment: Cytotoxicity against human RT4 cells after 96 hrs by microtiter assay; type: functional, cell-based; details: RT-4, 96 h
Procedure, shortened: (§1)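 DSMZ cell lines in RPMI 1640 with 10% FCS. DMF stocks diluted 1000-fold into medium. Continuous exposure 96 h at 37 °C, 5% CO2. Adherent cells stained with crystal violet. IC50 (50% growth inhibition vs untreated control) obtained by least-squares fitting of dose–response curves, averaging 2–5 independent determinations.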

RT-112 = experiment: Cytotoxicity against human RT112 cells after 96 hrs by microtiter assay; type: functional, cell-based; details: RT-112, 96 h; procedure, shortened: as §1
5637 = experiment: Cytotoxicity against human 5637 cells after 96 hrs by microtiter assay; type: functional, cell-based; details: Homo sapiens, 5637, 96 h; procedure, shortened: as §1
[1] = Cytotoxicity against human KYSE70 cells after 96 hrs by microtiter assay; type: functional, cell-based; details: KYSE-70, 96 h; procedure, shortened: as §1
KYSE-510 = experiment: Cytotoxicity against human KYSE510 cells after 96 hrs by microtiter assay; type: functional, cell-based; details: KYSE-510, 96 h; procedure, shortened: as §1
[2] = Cytotoxicity against human KYSE520 cells after 96 hrs by microtiter assay; type: functional, cell-based; details: KYSE-520, 96 h; procedure, shortened: as §1
YAPC = experiment: Cytotoxicity against human YAPC cells after 96 hrs by microtiter assay; type: functional, cell-based; procedure, shortened: as §1
DAN-G = experiment: Cytotoxicity against human DAN-G cells after 96 hrs by microtiter assay; type: functional, cell-based; procedure, shortened: as §1
SISO = experiment: Cytotoxicity against human SISO cells after 96 hrs by microtiter assay; type: functional, cell-based; procedure, shortened: as §1
[3] = Cytotoxicity against human LCLC-103H cells after 96 hrs by microtiter assay; type: functional, cell-based; procedure, shortened: as §1
MCF7 = experiment: Cytotoxicity against human MCF7 cells after 96 hrs by microtiter assay; type: functional, cell-based; details: MCF7, 96 h; procedure, shortened: as §1
A-427 = experiment: Cytotoxicity against human A427 cells after 96 hrs by microtiter assay; type: functional, cell-based; details: A-427, 96 h; procedure, shortened: as §1
[4] = Aqueous solubility in phosphate buffered saline at pH 7.4 after 24 hrs; type: physicochemical
Procedure, shortened: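 Solid added in excess to Dulbecco's PBS, pH 7.4, and stirred in the dark 24 h at room temperature. Suspension filtered through a 0.22 filter. Filtrate absorbance read at each compound's λmax, and dissolved concentration calculated from the extinction coefficient at that wavelength.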

Enterococcus hirae = experiment: Antibacterial activity against Enterococcus hirae NCTC 10541 after 24 hrs; type: functional, organism-based; details: NCTC 10541, 24 h
Procedure, shortened: (§2)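 Overnight culture diluted in Mueller–Hinton broth to 10^5 CFU/ml. Compounds dissolved in DMSO and diluted twofold in broth over 0.24–62.5 […]. Tubes inoculated and incubated 24 h at 37 °C. MIC taken as the lowest concentration with no visible growth. Clear tubes were subcultured onto Mueller–Hinton agar, and MBC was taken as the minimal concentration killing the organisms after 24 h.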

Staphylococcus aureus = experiment: Antibacterial activity against Staphylococcus aureus NCTC 4163 after 24 hrs; type: functional, organism-based; details: NCTC 4163, 24 h; procedure, shortened: as §2
[5] = system: Staphylococcus epidermidis; experiment: Antibacterial activity against Staphylococcus epidermis NCTC 14990 after 24 hrs; type: functional, organism-based; details: NCTC 14990, 24 h; procedure, shortened: as §2

solubility at 24 h [4] [µM] | MIC (Enterococcus hirae) [µM] | MIC (Staphylococcus aureus) [µM] | MIC [5] [µM] | SMILES | IC50 (RT-4) [µM] | IC50 (RT-112) [µM] | IC50 5637 [µM] | IC50 [1] [µM] | IC50 (KYSE-510) [µM] | IC50 [2] [µM] | IC50 (YAPC) [µM] | IC50 (DAN-G) [µM] | IC50 (SISO) [µM] | IC50 [3] [µM] | IC50 (MCF7) [µM] | IC50 (A-427) [µM]
 |  |  |  | N#C/C(=C\c1cccc([N+](=O)[O-])c1)n1cnc2ccccc21 | 4.02 | 4.16 | 4.01 | 4.06 | 3.09 | 2.3 | 3.39 | 2.26 | 6.57 | 3.48 | 2.61 | 2.86
 |  |  |  | COc1ccc(/C=C(\C#N)c2nc3ccccc3[nH]2)s1 | 21.2 | 14.7 | 31.9 | 12.2 | 12 | 20.5 | > 40 | 13.8 | 36.8 | 5.24 | 13.2 | 7.19
 |  |  |  | S=P(N1CC1)(N1CC1)N1CC1 [THIOTEPA] | 18.3 | 3.4 | 2 | 5.4 | 4.31 | 6.44 | 2.66 | 1.66 | 1.4 | 6.97 | 3.23 | 1.58
 |  |  |  | N#C/C(=C\c1csc(Br)c1)c1nc2ccccc2[nH]1 | > 40 | > 40 | > 40 | > 40 | > 40 | > 40 | > 40 | > 40 | > 40 | 22.8 | > 40 | > 40
1.4 (≈ 0.394 µg/mL) |  |  |  | N#C/C(=C\c1ccc([N+](=O)[O-])o1)c1nc2cccnc2[nH]1 | 1.76 | 1.11 | 1.08 | 1.33 | 5.46 | 1.58 | 1.02 | 1.81 | 0.72 | 0.41 | 1.39 | 0.75
0.5 (≈ 0.149 µg/mL) | 210 (≈ 62.4 µg/mL) | 6.4 (≈ 1.9 µg/mL) | 3.2 (≈ 0.951 µg/mL) | N#C/C(=C\c1ccc([N+](=O)[O-])s1)c1nc2cccnc2[nH]1 | 0.33 | 0.62 | 0.17 | 0.38 | 0.74 | 0.32 | 0.3 | 0.62 | 0.53 | 0.11 | 0.2 | 0.11
 |  |  |  | N#C/C(=C\c1cccnc1)c1nc2ccccc2[nH]1 | 3.47 | 3.5 | 1.79 | 4.25 | 3.92 | 5.13 | 4.92 | 3.27 | 3.02 | 1.97 | 3.15 | 3.29
 |  |  |  | N#C/C(=C\c1ccncc1)c1nc2ccccc2[nH]1 | 40.1 | 30.7 | 31.2 | 37.1 | > 40 | > 40 | > 40 | > 40 | > 40 | 19.7 | > 40 | 26.2
0.7 (≈ 0.208 µg/mL) | > 210 | > 210 | > 210 | N#C/C(=C\c1ccc([N+](=O)[O-])o1)c1nc2ccccc2s1 | 4.3 | 1.78 | 2.37 | 2.38 | 5.44 | 2 | 2.25 | 3.84 | 2.5 | 1.47 | 3.33 | 1.21
 |  |  |  | N[C@@H](Cc1ccc(N(CCCl)CCCl)cc1)C(=O)O [MELPHALAN] | 14.2 | 4.69 | 0.31 | 16.2 | 8.18 | 10.5 | 5.95 | 2.65 | 1 | 4 | 3.71 | 5.13
28 (≈ 6.92 µg/mL) |  |  |  | N#C/C(=C\c1ccccn1)c1nc2cccnc2[nH]1 | 10 | 8.18 | 3.9 | 8.14 | 13.9 | 7.98 | 8.89 | 7.97 | 5.53 | 7.37 | 8.28 | 5.15
 |  |  |  | O=C(Cn1cnc2ccccc21)NC(O)c1ccc([N+](=O)[O-])s1 (stereo not drawn) | 2.96 | 13.7 | 33.7 | 57.4 | 140 | 24.2 | 22.4 | 9.6 | 11.7 | 7.46 | 13.1 | 228
 |  |  |  | O=C(Cn1cnc2ccccc21)NC(O)c1ccc([N+](=O)[O-])o1 (stereo not drawn) | 31.2 | 3.9 | 5.91 | 5.57 | 9.49 | 5.14 | 5.66 | 4.18 | 3.22 | 1.78 | 5.37 | 5.9
23 (≈ 5.69 µg/mL) |  |  |  | N#C/C(=C\c1ccccn1)c1nc2ccccc2o1 | > 20 |  | > 20 |  |  |  |  |  |  | > 20 |  | 
 | > 215 | > 215 | 215 (≈ 52.9 µg/mL) | N#C/C(=C\c1ccccn1)c1nc2ccccc2[nH]1 | 2.68 | 4.73 | 2.28 | 6.82 | 3.67 | 10.5 | 6.58 | 3.67 | 1.91 | 7.42 | 8.14 | 2.84
 |  |  |  | N#C/C(=C\c1ccc([N+](=O)[O-])cc1)n1cnc2ccccc21 | 2.56 | 2.2 | 2.2 | 2.63 | 2.41 | 1.92 | 2.43 | 1.53 | 4.34 | 1.71 | 2.47 | 1.7
 |  |  |  | O=C1CN(/N=C/c2ccc([N+](=O)[O-])o2)C(=O)N1 [NITROFURANTOIN] | 7 |  | 21.3 | 22.8 | 29 |  |  | 6.74 | 7.27 | 2.34 | 4.44 | 1.86
 |  |  |  | N#C/C(=C\c1ccsc1)c1nc2ccccc2[nH]1 | 7.82 | 13.3 | 14.1 | 16 | 23 | 14.6 | 28.9 | 15.7 | 23.8 | 3.75 | 14.4 | 6.39
 |  |  |  | Cc1cc2nc(/C(C#N)=C/c3ccc([N+](=O)[O-])s3)[nH]c2cc1C | 0.14 | 0.12 | 0.05 | 0.05 | 0.12 | 0.06 | 0.04 | 0.2 | 0.1 | 0.03 | 0.13 | 0.02
2 (≈ 0.527 µg/mL) |  |  |  | N#C/C(=C\c1ccccn1)c1nc2ccccc2s1 | 9.69 | 8.19 | 6.65 | 7.28 | 13 | 9.18 | 8.27 | 6.47 | 5.69 | 7.8 | 4.34 | 6.05
